In ChEMBL document CHEMBL3751740, “New MKLP-2 inhibitors in the paprotrain series: Design, synthesis and biological evaluations” (Bioorg Med Chem, 2016):

What was measured:
[1] = target: T1, Chromosome-associated kinesin KIF4A (Homo sapiens) (UniProt O95239); test: Inhibition of porcine brain microtubule-stimulated human recombinant GST-tagged Kif4A ATPase activity at 1 mM by microplate reader in presence of Mg2+ ATP relative to control
T1 sequence (whole entry): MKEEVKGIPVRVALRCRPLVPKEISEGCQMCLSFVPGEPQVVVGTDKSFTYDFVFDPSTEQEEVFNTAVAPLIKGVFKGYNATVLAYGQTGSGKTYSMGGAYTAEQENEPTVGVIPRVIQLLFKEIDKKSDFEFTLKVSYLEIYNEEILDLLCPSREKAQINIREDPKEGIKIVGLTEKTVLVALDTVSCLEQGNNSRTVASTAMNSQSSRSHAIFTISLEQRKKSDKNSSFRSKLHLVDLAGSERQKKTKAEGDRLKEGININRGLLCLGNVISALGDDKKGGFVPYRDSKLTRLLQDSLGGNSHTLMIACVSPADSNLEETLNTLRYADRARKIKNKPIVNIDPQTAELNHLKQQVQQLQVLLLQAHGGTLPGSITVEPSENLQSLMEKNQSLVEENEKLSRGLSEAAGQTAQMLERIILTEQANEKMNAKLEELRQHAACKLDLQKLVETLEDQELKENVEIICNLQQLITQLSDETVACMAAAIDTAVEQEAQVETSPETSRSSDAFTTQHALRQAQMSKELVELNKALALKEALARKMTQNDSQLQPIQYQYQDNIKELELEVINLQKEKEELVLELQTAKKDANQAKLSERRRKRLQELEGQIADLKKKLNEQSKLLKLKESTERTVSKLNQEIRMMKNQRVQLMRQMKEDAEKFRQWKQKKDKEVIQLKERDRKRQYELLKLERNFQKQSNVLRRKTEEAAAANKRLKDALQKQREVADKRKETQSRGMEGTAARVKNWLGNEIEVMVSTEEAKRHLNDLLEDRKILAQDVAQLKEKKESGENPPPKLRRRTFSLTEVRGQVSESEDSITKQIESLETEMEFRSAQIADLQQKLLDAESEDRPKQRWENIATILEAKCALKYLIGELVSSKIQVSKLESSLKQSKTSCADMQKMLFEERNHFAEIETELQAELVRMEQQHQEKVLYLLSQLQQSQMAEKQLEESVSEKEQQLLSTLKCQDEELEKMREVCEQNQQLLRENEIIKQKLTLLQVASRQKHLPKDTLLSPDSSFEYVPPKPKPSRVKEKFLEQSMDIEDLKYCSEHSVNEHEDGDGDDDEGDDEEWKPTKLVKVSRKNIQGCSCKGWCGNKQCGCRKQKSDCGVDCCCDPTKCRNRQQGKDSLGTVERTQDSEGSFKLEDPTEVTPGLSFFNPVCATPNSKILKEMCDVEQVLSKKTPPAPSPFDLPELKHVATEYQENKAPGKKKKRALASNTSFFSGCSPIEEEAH
In short: (§1)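 Motor domain at 15 µM final, in 7.5 mM PIPES-NaOH pH 7.0 with […], 10 µM Taxol, ELIPA 1 and 2 reagents and 1.25 mg/mL microtubules. AMP-PNP, a slowly hydrolysable ATP analog and general ATPase inhibitor, tested at 1 mM. Reaction started with 1 mM Mg2+ATP at 22 °C and read kinetically at 360 nm. Run in triplicate.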

[2] = target: T2, Kinesin-like protein KIF3C (Homo sapiens) (UniProt O14782); test: Inhibition of porcine brain microtubule-stimulated human recombinant GST-tagged KIF3C ATPase activity at 1 mM by microplate reader in presence of Mg2+ ATP relative to control; in short: as §1
T2 sequence (whole entry): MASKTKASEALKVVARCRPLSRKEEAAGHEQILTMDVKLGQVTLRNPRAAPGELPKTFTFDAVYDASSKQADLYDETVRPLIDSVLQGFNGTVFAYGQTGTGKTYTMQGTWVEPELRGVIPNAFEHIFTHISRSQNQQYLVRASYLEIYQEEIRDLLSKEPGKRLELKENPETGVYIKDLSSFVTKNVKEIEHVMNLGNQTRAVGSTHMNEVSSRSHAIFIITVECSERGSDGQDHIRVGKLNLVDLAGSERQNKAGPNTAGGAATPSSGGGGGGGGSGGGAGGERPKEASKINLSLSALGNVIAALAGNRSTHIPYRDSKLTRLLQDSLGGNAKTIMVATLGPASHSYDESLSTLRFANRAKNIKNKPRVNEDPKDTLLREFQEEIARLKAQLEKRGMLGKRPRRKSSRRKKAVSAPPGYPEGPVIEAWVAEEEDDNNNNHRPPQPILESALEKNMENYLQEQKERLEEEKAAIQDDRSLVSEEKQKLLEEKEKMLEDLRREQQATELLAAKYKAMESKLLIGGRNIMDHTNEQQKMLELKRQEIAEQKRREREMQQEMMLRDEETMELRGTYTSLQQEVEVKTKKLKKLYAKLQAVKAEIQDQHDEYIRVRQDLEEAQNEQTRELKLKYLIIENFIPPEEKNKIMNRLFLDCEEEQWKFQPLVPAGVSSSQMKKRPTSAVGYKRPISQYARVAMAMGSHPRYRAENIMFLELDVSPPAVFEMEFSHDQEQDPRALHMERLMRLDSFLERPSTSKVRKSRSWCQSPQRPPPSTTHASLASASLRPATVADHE

HT-29 = test: Growth inhibition of human HT-29 cells incubated for 4 days by WST-1 assay; assay type: functional; details: HT-29, 96 h
In short: (§2)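 Cells were kept at 37 °C under 5% CO2 and plated on day 0 at 500–5000 cells/well. On day 1 they received ten concentrations from 0.0025 to 50 µM (final), in triplicate. On day 4 WST-1 was added, followed by 30 min–4 h incubation and absorbance at 450 nm. GI50 is the concentration killing 50% of cells.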

[3] = Growth inhibition of human MIAPaCa2 cells incubated for 4 days by WST-1 assay; assay type: functional; details: MIA PaCa-2, 96 h; in short: as §2

GI50 (HT-29) [µM]	SMILES	inhibition [1] [%]	inhibition [2] [%]	GI50 [3] [µM]
	Nc1ncnc2c1ncn2[C@@H]1O[C@H](COP(=O)(O)OP(=O)(O)NP(=O)(O)O)[C@@H](O)[C@H]1O	> 30	> 30	
26.2	COc1ccc2[nH]cc(/C(C#N)=C/c3cccnc3)c2c1			5.5
